Source: ChEMBL document CHEMBL4270576, “Discovery of a benzenesulfonamide-based dual inhibitor of microsomal prostaglandin E2 synthase-1 and 5-lipoxygenase that favorably modulates lipid mediator biosynthesis in inflammation” (Eur J Med Chem, 2018)
Active and inactive are the calls of the source. No cut-off for these calls is given here.

Columns and labels:
[1] = biological target: T1, Polyunsaturated fatty acid 5-lipoxygenase (Homo sapiens) (UniProt P09917); test: Inhibition of nuclear localization of 5-LO (unknown origin) expressed in HEK293 cells at 10 uM preincubated for 10 mins followed by Ca2+ ionophore A23187 stimulation for 20 mins and measured after 1 hr by DAPI staining-based immunofluorescence microscopic analysis; assay type: cell-based
T1 sequence (whole entry): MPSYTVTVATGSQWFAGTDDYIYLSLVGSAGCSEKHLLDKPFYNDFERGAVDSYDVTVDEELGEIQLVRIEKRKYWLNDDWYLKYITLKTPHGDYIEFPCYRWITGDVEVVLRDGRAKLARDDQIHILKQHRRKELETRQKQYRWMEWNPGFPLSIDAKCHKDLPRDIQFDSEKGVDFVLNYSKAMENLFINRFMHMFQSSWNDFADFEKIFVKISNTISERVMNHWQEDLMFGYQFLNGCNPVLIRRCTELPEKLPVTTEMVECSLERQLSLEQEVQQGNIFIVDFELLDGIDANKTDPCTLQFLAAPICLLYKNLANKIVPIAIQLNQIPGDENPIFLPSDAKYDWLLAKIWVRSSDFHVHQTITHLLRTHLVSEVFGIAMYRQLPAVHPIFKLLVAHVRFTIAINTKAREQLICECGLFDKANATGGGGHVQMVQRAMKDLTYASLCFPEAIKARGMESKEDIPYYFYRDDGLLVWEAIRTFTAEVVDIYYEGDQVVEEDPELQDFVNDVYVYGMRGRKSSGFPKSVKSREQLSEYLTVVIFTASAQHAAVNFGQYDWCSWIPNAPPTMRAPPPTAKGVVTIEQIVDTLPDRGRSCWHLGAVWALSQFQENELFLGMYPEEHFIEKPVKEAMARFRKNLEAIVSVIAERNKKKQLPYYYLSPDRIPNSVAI
Outline: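 HEK293 cells stably expressing 5-LO and FLAP, on poly-L-lysine coverslips, pre-incubated 10 min with 10 µM compound or 0.1% DMSO, then stimulated with 2.5 µM A23187 for 20 min at 37 °C. After fixation and permeabilization, stained with anti-5-LO and anti-FLAP antibodies and fluorescent secondaries; imaged by immunofluorescence microscopy, 100 cells from three experiments.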

[2] = biological target: T1, Polyunsaturated fatty acid 5-lipoxygenase (Homo sapiens); test: Inhibition of 5-LO in human M1 macrophages derived from LPS/IFNgamma-polarized human monocyte derived macrophages assessed as effect on LTB4 level at 3 uM preincubated for 15 mins followed by Escherichia coli (O6:K2:H1) challenge for 90 mins by LC-MS/MS analysis; design: scale not given: the % may be the effect or the level left
Outline: (§1)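 Monocytes differentiated 6 days with GM-CSF (20 ng/ml) in RPMI/10% FCS, then polarized 48 h with LPS 100 ng/ml plus IFN-γ 20 ng/ml (M1). Cells (2 × 10^6) in PBS with 1 mM CaCl2 pre-incubated 15 min at 37 °C with 3 µM compound or 0.1% DMSO, then E. coli O6:K2:H1 (1:50) for 90 min. Methanol with deuterated standards added; SPE; UPLC-MS/MS; expressed as % of vehicle.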

[3] = biological target: T2, Cyclooxygenase (Homo sapiens, UniProt P35354+P23219); test: Modulation of COX1/2-mediated PGF2a level in human M1 macrophages derived from LPS/IFNgamma-polarized human monocyte derived macrophages at 3 uM preincubated for 15 mins followed by Escherichia coli (O6:K2:H1) challenge for 90 mins by LC-MS/MS analysis; assay type: protein assay; conditions: 1.5 h; outline: as §1
[4] = biological target: T2, Cyclooxygenase; test: Modulation of COX1/2-mediated 11-HETE level in human M2 macrophages derived from IL4-polarized human monocyte derived macrophages at 3 uM preincubated for 15 mins followed by Escherichia coli (O6:K2:H1) challenge for 90 mins by LC-MS/MS analysis; assay type: ADME; conditions: 1.5 h
Outline: (§2)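 Monocytes differentiated 6 days with M-CSF (20 ng/ml), then polarized 48 h with IL-4 20 ng/ml (M2). Cells (2 × 10^6) in PBS/1 mM CaCl2 pre-incubated 15 min at 37 °C with 3 µM compound or 0.1% DMSO, then challenged with E. coli O6:K2:H1 (1:50) for 90 min. Lipid mediators extracted by SPE with deuterated internal standards and quantified by UPLC-MS/MS as % of vehicle.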

[5] = organism: Homo sapiens; test: Modulation of LO-mediated PDX level in human M2 macrophages derived from IL4-polarized human monocyte derived macrophages at 3 uM preincubated for 15 mins followed by Escherichia coli (O6:K2:H1) challenge for 90 mins by LC-MS/MS analysis; outline: as §2
[6] = organism: Homo sapiens; test: Modulation of LO-mediated AT-PD1 level in human M2 macrophages derived from IL4-polarized human monocyte derived macrophages at 3 uM preincubated for 15 mins followed by Escherichia coli (O6:K2:H1) challenge for 90 mins by LC-MS/MS analysis; outline: as §2
[7] = organism: Homo sapiens; test: Modulation of LO-mediated RvE3 level in human M2 macrophages derived from IL4-polarized human monocyte derived macrophages at 3 uM preincubated for 15 mins followed by Escherichia coli (O6:K2:H1) challenge for 90 mins by LC-MS/MS analysis; outline: as §2
[8] = test system: Mus musculus; test: Antiinflammatory activity in zymosan induced CD-1 mouse model of inflammation assessed as reduction in LTB4 levels in air pouch at 10 mg/kg, ip preincubated for 30 mins followed by zymosan challenge and measured after 4 hrs by ELISA; assay type: functional, organism-based
Outline: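 Air pouch formed by s.c. injection of 2.5 mL sterile air in CD-1 mice; on day 6, 10 mg/kg i.p. (2% DMSO/saline) given 30 min before 1 ml 1% w/v zymosan into the pouch. After 4 h, exudate collected with 1 ml saline and centrifuged; leukocytes counted in Burker chamber; LTB4 in supernatant by ELISA (ng/mL). n=6 mice per group.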

[9] = biological target: T1, Polyunsaturated fatty acid 5-lipoxygenase (Homo sapiens); test: Inhibition of recombinant human 5-LO expressed in Escherichia coli BL21 (DE3) using 2.5 to 80 uM arachidonic acid as substrate […] followed by CaCl2 and substrate addition measured after 10 mins by RP-HPLC analysis
[10] = test system: Macrophage cell line; test: Modulation of 13-HDHA level in human M2 macrophages derived from IL4-polarized human monocyte derived macrophages at 3 uM preincubated for 15 mins followed by Escherichia coli (O6:K2:H1) challenge for 90 mins by LC-MS/MS analysis; assay type: functional; outline: as §2
[11] = biological target: T3, Leukotriene C4 synthase (Homo sapiens, UniProt Q16873); test: Inhibition of LTC4 synthase (unknown origin)
T3 sequence (Q16873 whole entry): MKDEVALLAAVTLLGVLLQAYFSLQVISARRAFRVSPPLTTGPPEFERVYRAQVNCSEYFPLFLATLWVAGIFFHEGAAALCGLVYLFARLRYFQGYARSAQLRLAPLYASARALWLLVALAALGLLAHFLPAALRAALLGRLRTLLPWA

[12] = biological target: T1, Polyunsaturated fatty acid 5-lipoxygenase (Homo sapiens); test: Ratio of IC50 for recombinant human 5-LO to IC50 for 5-LO in human neutrophils

O=C(O)c1ccc(N(Cc2cccc(OCc3ccccc3)c2)S(=O)(=O)c2ccc(-c3ccccc3)cc2)cc1
inhibition [1]: inactive | Activity [2]: 11% | Activity [3]: 142% | Activity [4]: 106% | Activity [5]: 125% | Activity [6]: 106% | Activity [7]: 121% | Activity [8]: Active | inhibition [9]: Active | Activity [10]: 127% | IC50 [11]: 1.8 µM | Ratio IC50 [12]: 8
